Results from ChEMBL document CHEMBL5376013, “Design, synthesis and biological evaluation of novel morpholinopyrimidine-5-carbonitrile derivatives as dual PI3K/mTOR inhibitors” (RSC Med Chem, 2024).

Columns and labels:
Format in all cases: functional
Settings in all cases: read-out: GI
CCRF-CEM = test: Antitumor activity against human CCRF-CEM cells assessed as growth inhibition at 10 uM relative to control
Procedure, shortened: (§1)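 After drug addition, plates were incubated 48 h at 37 °C under 5% CO2. Adherent cells were fixed with cold TCA (10% final, 60 min, 4 °C) and suspension cells with 16% final TCA. Staining used 0.4% SRB in 1% acetic acid, solubilized in 10 mM trizma, read at A515. Percent growth was calculated from time-zero, control and treated absorbances.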

K562 = test: Antitumor activity against human K562 cells assessed as growth inhibition at 10 uM relative to control; procedure, shortened: as §1
MOLT-4 = test: Antitumor activity against human MOLT-4 cells assessed as growth inhibition at 10 uM relative to control; procedure, shortened: as §1
RPMI-8226 = test: Antitumor activity against human RPMI-8226 cells assessed as growth inhibition at 10 uM relative to control; procedure, shortened: as §1
EKVX = test: Antitumor activity against human EKVX cells assessed as growth inhibition at 10 uM relative to control; procedure, shortened: as §1
NCI-H226 = test: Antitumor activity against human NCI-H226 cells assessed as growth inhibition at 10 uM relative to control; procedure, shortened: as §1
NCI-H23 = test: Antitumor activity against human NCI-H23 cells assessed as growth inhibition at 10 uM relative to control; procedure, shortened: as §1
NCI-H322M = test: Antitumor activity against human NCI-H322M cells assessed as growth inhibition at 10 uM relative to control; procedure, shortened: as §1
NCI-H522 = test: Antitumor activity against human NCI-H522 cells assessed as growth inhibition at 10 uM relative to control; procedure, shortened: as §1
COLO 205 = test: Antitumor activity against human COLO 205 cells assessed as growth inhibition at 10 uM relative to control; procedure, shortened: as §1
HCT-116 = test: Antitumor activity against human HCT-116 cells assessed as growth inhibition at 10 uM relative to control; procedure, shortened: as §1
HCT-15 = test: Antitumor activity against human HCT-15 cells assessed as growth inhibition at 10 uM relative to control; procedure, shortened: as §1
HT-29 = test: Antitumor activity against human HT-29 cells assessed as growth inhibition at 10 uM relative to control; procedure, shortened: as §1
KM12 = test: Antitumor activity against human KM12 cells assessed as growth inhibition at 10 uM relative to control; procedure, shortened: as §1
SW-620 = test: Antitumor activity against human SW-620 cells assessed as growth inhibition at 10 uM relative to control
Procedure, shortened: (§2)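 Drug exposure 48 h at 37 °C, 5% CO2. Adherent cells fixed with cold TCA (10% final), suspension cells with TCA (16% final). Stained with 0.4% SRB in 1% acetic acid, dissolved in 10 mM Tris, A515. Growth relative to time-zero and untreated control.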

SF-268 = test: Antitumor activity against human SF-268 cells assessed as growth inhibition at 10 uM relative to control; procedure, shortened: as §1
SF-539 = test: Antitumor activity against human SF-539 cells assessed as growth inhibition at 10 uM relative to control; procedure, shortened: as §1
SNB-19 = test: Antitumor activity against human SNB-19 cells assessed as growth inhibition at 10 uM relative to control; procedure, shortened: as §2
SNB-75 = test: Antitumor activity against human SNB-75 cells assessed as growth inhibition at 10 uM relative to control; procedure, shortened: as §2
U-251 = test: Antitumor activity against human U-251 cells assessed as growth inhibition at 10 uM relative to control; procedure, shortened: as §2
LOX IMVI = test: Antitumor activity against human LOX IMVI cells assessed as growth inhibition at 10 uM relative to control; procedure, shortened: as §1
Malme-3M = test: Antitumor activity against human Malme-3M cells assessed as growth inhibition at 10 uM relative to control; procedure, shortened: as §1
M14 = test: Antitumor activity against human M14 cells assessed as growth inhibition at 10 uM relative to control; procedure, shortened: as §1
MDA-MB-435 = test: Antitumor activity against human MDA-MB-435 cells assessed as growth inhibition at 10 uM relative to control; procedure, shortened: as §1
SK-MEL-2 = test: Antitumor activity against human SK-MEL-2 cells assessed as growth inhibition at 10 uM relative to control; procedure, shortened: as §1
SK-MEL-28 = test: Antitumor activity against human SK-MEL-28 cells assessed as growth inhibition at 10 uM relative to control; procedure, shortened: as §2
SK-MEL-5 = test: Antitumor activity against human SK-MEL-5 cells assessed as growth inhibition at 10 uM relative to control; procedure, shortened: as §2
UACC-257 = test: Antitumor activity against human UACC-257 cells assessed as growth inhibition at 10 uM relative to control; procedure, shortened: as §2
UACC-62 = test: Antitumor activity against human UACC-62 cells assessed as growth inhibition at 10 uM relative to control; procedure, shortened: as §2
OVCAR-3 = test: Antitumor activity against human OVCAR-3 cells assessed as growth inhibition at 10 uM relative to control; procedure, shortened: as §1
OVCAR-5 = test: Antitumor activity against human OVCAR-5 cells assessed as growth inhibition at 10 uM relative to control; procedure, shortened: as §1
OVCAR-8 = test: Antitumor activity against human OVCAR-8 cells assessed as growth inhibition at 10 uM relative to control; procedure, shortened: as §1
NCI/ADR-RES = test: Antitumor activity against human NCI-ADR-RES cells assessed as growth inhibition at 10 uM relative to control; procedure, shortened: as §1
SK-OV-3 = test: Antitumor activity against human SK-OV-3 cells assessed as growth inhibition at 10 uM relative to control; procedure, shortened: as §2
786-0 = test: Antitumor activity against human 786-0 cells assessed as growth inhibition at 10 uM relative to control; procedure, shortened: as §1
A498 = test: Antitumor activity against human A498 cells assessed as growth inhibition at 10 uM relative to control; procedure, shortened: as §1
ACHN = test: Antitumor activity against human ACHN cells assessed as growth inhibition at 10 uM relative to control; procedure, shortened: as §1
CAKI-1 = test: Antitumor activity against human CAKI-1 cells assessed as growth inhibition at 10 uM relative to control; procedure, shortened: as §1
RXF 393 = test: Antitumor activity against human RXF 393 cells assessed as growth inhibition at 10 uM relative to control; procedure, shortened: as §1
SN12C = test: Antitumor activity against human SN12C cells assessed as growth inhibition at 10 uM relative to control; procedure, shortened: as §2
TK-10 = test: Antitumor activity against human TK-10 cells assessed as growth inhibition at 10 uM relative to control; procedure, shortened: as §2
PC-3 = test: Antitumor activity against human PC-3 cells assessed as growth inhibition at 10 uM relative to control; procedure, shortened: as §1
DU-145 = test: Antitumor activity against human DU-145 cells assessed as growth inhibition at 10 uM relative to control; procedure, shortened: as §1
MCF7 = test: Antitumor activity against human MCF7 cells assessed as growth inhibition at 10 uM relative to control; procedure, shortened: as §1
BT-549 = test: Antitumor activity against human BT-549 cells assessed as growth inhibition at 10 uM relative to control; procedure, shortened: as §1
T47D = test: Antitumor activity against human T47D cells assessed as growth inhibition at 10 uM relative to control; procedure, shortened: as §2

N#Cc1c(-c2ccc(Cl)cc2)[nH]c(=S)[nH]c1=O
inhibition of growth at 10 µM (CCRF-CEM): < 1% | inhibition of growth at 10 µM (K562): < 1% | inhibition of growth at 10 µM (MOLT-4): < 1% | inhibition of growth at 10 µM (RPMI-8226): < 1% | inhibition of growth at 10 µM (EKVX): < 1% | inhibition of growth at 10 µM (NCI-H226): < 1% | inhibition of growth at 10 µM (NCI-H23): < 1% | inhibition of growth at 10 µM (NCI-H322M): < 1% | inhibition of growth at 10 µM (NCI-H522): < 1% | inhibition of growth at 10 µM (COLO 205): < 1% | inhibition of growth at 10 µM (HCT-116): < 1% | inhibition of growth at 10 µM (HCT-15): < 1% | inhibition of growth at 10 µM (HT-29): < 1% | inhibition of growth at 10 µM (KM12): < 1% | inhibition of growth at 10 µM (SW-620): < 1% | inhibition of growth at 10 µM (SF-268): < 1% | inhibition of growth at 10 µM (SF-539): < 1% | inhibition of growth at 10 µM (SNB-19): < 1% | inhibition of growth at 10 µM (SNB-75): 14.7% | inhibition of growth at 10 µM (U-251): < 1% | inhibition of growth at 10 µM (LOX IMVI): < 1% | inhibition of growth at 10 µM (Malme-3M): < 1% | inhibition of growth at 10 µM (M14): < 1% | inhibition of growth at 10 µM (MDA-MB-435): < 1% | inhibition of growth at 10 µM (SK-MEL-2): < 1% | inhibition of growth at 10 µM (SK-MEL-28): < 1% | inhibition of growth at 10 µM (SK-MEL-5): < 1% | inhibition of growth at 10 µM (UACC-257): < 1% | inhibition of growth at 10 µM (UACC-62): < 1% | inhibition of growth at 10 µM (OVCAR-3): < 1% | inhibition of growth at 10 µM (OVCAR-5): 33.4% | inhibition of growth at 10 µM (OVCAR-8): < 1% | inhibition of growth at 10 µM (NCI/ADR-RES): < 1% | inhibition of growth at 10 µM (SK-OV-3): < 1% | inhibition of growth at 10 µM (786-0): < 1% | inhibition of growth at 10 µM (A498): < 1% | inhibition of growth at 10 µM (ACHN): < 1% | inhibition of growth at 10 µM (CAKI-1): < 1% | inhibition of growth at 10 µM (RXF 393): < 1% | inhibition of growth at 10 µM (SN12C): < 1% | inhibition of growth at 10 µM (TK-10): < 1% | inhibition of growth at 10 µM (PC-3): < 1% | inhibition of growth at 10 µM (DU-145): < 1% | inhibition of growth at 10 µM (MCF7): < 1% | inhibition of growth at 10 µM (BT-549): < 1% | inhibition of growth at 10 µM (T47D): < 1%

N#Cc1c(-c2ccc(Cl)cc2)nc(N2NC(=O)CC2=N)nc1N1CCOCC1
inhibition of growth at 10 µM (CCRF-CEM): < 1% | inhibition of growth at 10 µM (K562): < 1% | inhibition of growth at 10 µM (MOLT-4): < 1% | inhibition of growth at 10 µM (RPMI-8226): < 1% | inhibition of growth at 10 µM (EKVX): < 1% | inhibition of growth at 10 µM (NCI-H226): < 1% | inhibition of growth at 10 µM (NCI-H23): < 1% | inhibition of growth at 10 µM (NCI-H322M): < 1% | inhibition of growth at 10 µM (NCI-H522): 13.6% | inhibition of growth at 10 µM (COLO 205): < 1% | inhibition of growth at 10 µM (HCT-116): < 1% | inhibition of growth at 10 µM (HCT-15): < 1% | inhibition of growth at 10 µM (HT-29): < 1% | inhibition of growth at 10 µM (KM12): < 1% | inhibition of growth at 10 µM (SW-620): < 1% | inhibition of growth at 10 µM (SF-268): < 1% | inhibition of growth at 10 µM (SF-539): < 1% | inhibition of growth at 10 µM (SNB-19): < 1% | inhibition of growth at 10 µM (SNB-75): 24.3% | inhibition of growth at 10 µM (U-251): < 1% | inhibition of growth at 10 µM (LOX IMVI): < 1% | inhibition of growth at 10 µM (Malme-3M): 58% | inhibition of growth at 10 µM (M14): < 1% | inhibition of growth at 10 µM (MDA-MB-435): < 1% | inhibition of growth at 10 µM (SK-MEL-2): < 1% | inhibition of growth at 10 µM (SK-MEL-28): < 1% | inhibition of growth at 10 µM (SK-MEL-5): < 1% | inhibition of growth at 10 µM (UACC-257): < 1% | inhibition of growth at 10 µM (UACC-62): 86.2% | inhibition of growth at 10 µM (OVCAR-3): < 1% | inhibition of growth at 10 µM (OVCAR-5): < 1% | inhibition of growth at 10 µM (OVCAR-8): < 1% | inhibition of growth at 10 µM (NCI/ADR-RES): < 1% | inhibition of growth at 10 µM (SK-OV-3): < 1% | inhibition of growth at 10 µM (786-0): < 1% | inhibition of growth at 10 µM (A498): 34.3% | inhibition of growth at 10 µM (ACHN): < 1% | inhibition of growth at 10 µM (CAKI-1): < 1% | inhibition of growth at 10 µM (RXF 393): < 1% | inhibition of growth at 10 µM (SN12C): < 1% | inhibition of growth at 10 µM (TK-10): < 1% | inhibition of growth at 10 µM (PC-3): < 1% | inhibition of growth at 10 µM (DU-145): < 1% | inhibition of growth at 10 µM (MCF7): 1% | inhibition of growth at 10 µM (BT-549): < 1% | inhibition of growth at 10 µM (T47D): < 1%
